Measurements taken from the EternaBench riboswitch data.

System: MS2 coat protein
Test: apparent Kd, MS2 coat protein; higher = weaker binding; RNA-MaP array; FMN 200 µM where present
Procedure, shortened: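 SNAP-549-labelled MS2 coat protein, doubled from 0.7 or 1.5 nM to 3 µM, was titrated over designs transcribed by stalled E. coli RNA polymerase on Illumina sequencing-chip clusters. Titrations were run without and then with constant ligand in 100 mM Tris-HCl pH 7.5, 80 mM KCl, 4 mM MgCl2, BSA, DTT, yeast tRNA and Tween-20. The apparent Kd is the median of filtered per-cluster fits to green signal normalised to red-channel RNA signal and control-cluster median Fmax.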

[1] = designed as: ON switch for flavin mononucleotide, no ligand
[2] = ligand present: flavin mononucleotide, designed as: ON switch for flavin mononucleotide
[3] = designed as: OFF switch for flavin mononucleotide, no ligand
[4] = ligand present: flavin mononucleotide, designed as: OFF switch for flavin mononucleotide

Sequence | apparent Kd [1] [nM] | apparent Kd [2] [nM] | apparent Kd [3] [nM] | apparent Kd [4] [nM]
GGUACCAUCACAGGAUAUGCAAUCCUUUGGGUUGCAGAAGGGUGUAACAUGAGGAUCACCCAUGUGGUGCCAGGGCGUGAGCCC | 423 | 44.5 |  | 
GGUACUCAAAGAGUACAAGGACGAACAUGAGGAUCACCCAUGUAGGAUAUGCUACUCAAAGAGUAGCAGAAGGACAUGUGCAGC |  |  | 25.6 | 73
GGUAGGUUCACAGGAUAUGCUAUCCUUUGGGUAGCAGAAGGGUGAUAACAUGAGGAUCACCCAUGUCCUACCGGGCGUGAGCCC | 1120 | 113 |  | 
GGUAUCUCCCGUGAGGAUAUGCGGCGUAGAACAUGAGGAUCACCCAUGUCCUUCGAAUGGGUUACGCAGAAGGCACGACGGUACC | 33.3 | 18.5 |  | 
GGUCCAGCAUGAGGAUAUGGCACCUUAUUGGUGCCAGAAGGCAUGUCUAUAGACAUGAGGAUCACCCAUGUAAUAAAUUGGACC |  | 43.2 |  | 
GGUCCUUCUGUUAGGAUAUGCUUUGGGCUUCCGCAGUAGAAGGAACAUGAGGAUCACCCAUGUCCGAUGCCGUC |  |  | 86 | 88.1
GGUCGUCAAGUCAGGAUAUCGUAUAGUAGAUGUAACGAGAAGGGACAUGAGGAUCACCCAUGUCGUCUCAUCAG |  |  | 18.9 | 25.8
GGUCGUCACAUUAACAUGAGGAUCACCCAUGUGAAAACACAUGAGGAUAUGCAUCCUAAUUGGAUGCAGAAGGCAUGGACGACC | 24.7 | 6.28 |  | 
GGUGCCAUGUAGAAGGCAGAUCUGAUUCACAUCUGAGGAUAUACAUGAGGAUCACCCAUGUAAAGGCACCGCACGAGAGUGCAA |  |  | 16.3 | 15
GGUGCCAUGUAGAAGGCAGAUCUGAUUCAGAUCUGAGGAUAUACAUGAGGAUCACCCAUGUAAAGGCUCCGCACGAGAGUGCAA |  |  | 14.9 | 41.7
GGUGCGAGUGUGAGGAUAUGCUGGUCGUAAGAUCAGCAGAAGGCACAUGAGGAUCACCCAUGUGAAAACGUACC |  |  | 22.3 | 145
GGUGCGAUGUAGAAGGCAGAUCUGAUUCAGAUCUGAGGAUAUACAUGAGGAUCACCCAUGUUAAGGCACCGCACGAGAGUGCAA |  |  | 7.4 | 13.7
GGUGCGUCUGUGAGGAUAUGCUGGUCCUUGGCUCGGCAGAAGGCACAUGAGGAUCACCCAUGUGGUGUCGUGCC |  |  | 18.5 | 34.6
GGUGCUCAAAGAGUACCAAUACGAACAUGAGGAUCACCCAUGUAGGAUAUGCUACUCAAAGAGUAGCAGAAGGACAUGUGCCUA |  |  | 16.4 | 116
GGUGGACAUGAGGAUCACCCAUGUGAGGAUAUCGGCCGGUUCGUGGUGGCUGGCGUCUCGAGAAGGCACAUAGU |  |  | 153 | 129
GGUGGACAUGAGGAUCACCCAUGUGAGGAUAUCGGCUGGUGCGUGGUGGCUGGCAUCUCGAGAAGGCACAUAGU |  |  | 94.4 | 171
GGUGGUCUUGUGAGGAUAUGGUUGGAUGCAUAUGAUCAGAAGGCACAUGAGGAUCACCCAUGUGGAAUACCACU |  |  | 37.3 | 234
GGUUGACAAAGUCAACCAUAACGAACAUGAGGAUCACCCAUGUAGGAUAUGCUACUCAAAGAGUAGCAGAAGGACAUGUGCCUU |  |  | 35.7 | 293
GGUUGACAAAGUCAACCAUAACGAACAUGAGGAUCACCCAUGUAGGAUAUGCUACUCAAAGAGUAGCAGAAGGACAUGUGUCUU |  |  | 32.6 | 161
GGUUGACAUGAGGAUCACCCAUGUGAGGAUAUCGGCUGGUACGUGUUGGCUGGCAUCUCGAGAAGGCACAUAGG |  |  | 170 | 58.4
GGUUGGCGAGGAUAUACAUGAGGAUCACCCAUGUGGUCCUGUGGCUGGUCUUGACUUUGUAGAAGGCGCGGGUC |  |  | 49.7 | 55.3
GGUUGUCAUAGUCAUCCUUUCCGUACAUGAGGAUCACCCAUGUAGGAUAUGCUGCUCUCGGUGUGGCAGAAGGGCGUGUGUCUU |  |  | 17.8 | 18.9
GUAAAGUGAGGAUAUGGUAAAUUAAUUAUUUAGUAAUUAAUCCAGAAGGCACAUGAGGAUCACCCAUGUAAAUG |  |  | 30.7 | 51.4
GUAAAUCAUGUAGGAUAUGCAUGGCGAAGCUACGCAGAAGGACAUGAGGAUCACCCAUGUGCUAGCUACCGAGUUCGGUGGCAA |  |  | 77.1 | 354
GUAACUUAUGUCAGGAUAUUACACGCAUUGCGUGGUGAGAAGGGACAUGAGGAUCACCCAUGUCCGGAUGCGGG |  |  | 39.8 | 62.6
GUAAGAAAUACAGGAUAUGUUAGUUUUAAGUGUAUUGGUUAUUACUUAAUUACAGAAGGGUAUUACAUGAGGAUCACCCAUGUA | 14.8 | 9.06 |  | 
GUACAUACAAAGUUACAUGAGGAUCACCCAUGUUUAUUGGGAAGAAGGGUAACAUUAUUAAAUAUAUAGGAUAUUUCACAAUUG | 546 | 283 |  | 
GUACUGUAGUGAGGAUAUACGAGAACGAUAGUUCGGCGAUCCAUAUAUACAUGAGGAUCACCCAUGUAGAAGGCACUUCAGUAC |  |  | 9.3 | 108

Sequence | apparent Kd [1] [nM] | apparent Kd [2] [nM] | apparent Kd [3] [nM] | apparent Kd [4] [nM]
GUAGAGUCAGGAUAUACAAGAUCGAAAGAUCGAAGAUUUAUACAUGAGGAUCACCCAUGUAGAAGGGACUCUAC |  |  | 14.4 | 16.9
GUAGAGUCAGGAUAUACGAGAUCGAUAGAUCAAAGAUCCUUACAUGAGGAUCACCCAUGUAGAAGGGACUCUAC |  |  | 37.4 | 677
GUAGCAAUCGGAGGAUAUGGGUUAUACAUGAGGAUCACCCAUGUUAAUUUACUAGAAGGCCGAUUGCUACAAGAGCGAAAGCUC | 10.8 | 5.7 |  | 
GUAGCAUAAUCAGGAUAUUCAGCGAAUAGAUUGACAUGAGGAUCACCCAUGUGGCGAAAGCCUAGGGAGAAGGGAUAAUGCUAC | 405 | 42.1 |  | 
GUAGCAUAAUUAGGAUAUUCAGCGAAUAGAUUGACAUGAGGAUCACCCAUGUGGCGAAAGCCUAGGGAGAAGGGAUAAUGCUAC | 254 | 120 |  | 
GUAGCAUACAGAGGAUAUCUAAACCGGAAACGGACAUGAGGAUCACCCAUGUGGCGAAAGCCUAGGGAGAAGGCUGAAUGCUAC | 13.2 | 11.8 |  | 
GUAGCAUACAGAGGAUAUUCAAAACCGCAAAGCGGACAUGAGGAUCACCCAUGUGGCGAAAGCCGGGAGAAGGCUGAAUGCUAC | 18.7 | 16.1 |  | 
GUAGCAUACCGAGGAUAUCUAACGACAAAGUCGACAUGAGGAUCACCCAUGUGGCGAAAGCCUUGGGAGAAGGCGGAAUGCUAC | 16.2 | 12.6 |  | 
GUAGCAUACCGAGGAUAUUCAACGACAAAGUCGACAUGAGGAUCACCCAUGUGGCGAAAGCCUUGGGAGAAGGCGGAAUGCUAC | 16.5 | 11.1 |  | 
GUAGCAUACCGAGGAUAUUCAUACCCGAAAGGGACAUGAGGAUCACCCAUGUGGCGAAAGCCUUGGGAGAAGGCGGAAUGCUAC | 580 | 24.4 |  | 
GUAGCAUACCGAGGAUAUUCAUAGCGGAAACGCACAUGAGGAUCACCCAUGUGGCGAAAGCCUUGGGAGAAGGCGGAAUGCUAC | 118 | 18.1 |  | 
GUAGCAUGCAGGCAGGAUAUUCAUAUUAAAACAUGAGGAUCACCCAUGUAGGCCAAAAGGCCUUGGGAGAAGGGCCACAUGCUAC | 636 | 45.7 |  | 
GUAGCAUUGACAGGAUAUCCAUAUCCGAAAGGGACAUGAGGAUCACCCAUGUCGCGAAAGCGGUGGGAGAAGGGUCUAUGCUAC | 5.03 | 4.38 |  | 
GUAGCUACUUUUAUACAUGAGGAUCACCCAUGUUACUUGGGUAAGGAUAUUGAUGUUAUGAUUAUCAAGAAGGUACUAUGCUAC | 136 | 30 |  | 
GUAGCUAUCGCAGGAUAUCCUCAGCGGAAACGCACAUGAGGAUCACCCAUGUAAAUAAAUAAUUUGGAGAAGGGCGAUAGCUAC | 323 | 26.8 |  | 
GUAGCUAUCGCAGGAUAUUCAUACCGGAAACGGACAUGAGGAUCACCCAUGUGGCGAAAGCCUUGGGAGAAGGCCGAUAGCUAC | 1160 | 789 |  | 
GUAGCUAUCGGAGGAUAUUCAUACCGGAAACGGACAUGAGGAUCACCCAUGUGCGGAAACGCUUGGGAGAAGGCCGAUAGCUAC | 247 | 19.4 |  | 
GUAGCUAUCGGAGGAUAUUCAUACCGGAAACGGACAUGAGGAUCACCCAUGUGGCGAAAGCAUUGGGAGAAGGCCGAUAGCUAC | 576 | 19.7 |  | 
GUAGCUAUUAAAGGAUAUUCAUACCGGAAACGGACAUGAGGAUCACCCAUGUGGCGAAAGCCUUGGGAGAAGGUUAUUAGCUAC | 378 | 15.6 |  | 
GUAGCUUCAUUUAUACAUGAGGAUCACCCAUGUUACAUGGGUAAGGAUAUUGAUGUUAUGAUUAUCAAGAAGGUACUAUGCUAC | 663 | 39.6 |  | 
GUAGUGUAUGUAGGAUAUGUGAAGGAAACAUUUACAGAAGGACAUGAGGAUCACCCAUGUAUUUCAGUCACCAAUGUGACUGAU |  |  | 24.7 | 43.4
GUAUAUAUUACAUGAGGAUCACCCAUGUCAGAACGGGUAAUCAGAAGGUAUUAUUAGAGAAAGAGUAAGGAUAUGAUUAUAUAC | 622 | 181 |  | 
GUAUAUCACUAAGGAUAUCUGUAAUAUGUUGAAACAUGAGGAUCACCCAUGUUCAUGUAUUUAUAGGAGAAGGUAGAGAUAUAC | 4.34 | 4.15 |  | 
GUAUAUCACUUAGGAUAUCUAUAAUUUAUUGAAACAUGAGGAUCACCCAUGUUCAUAAAUUUAUAGGAGAAGGGAGUGAUAUAC | 4.22 | 4.37 |  | 
GUAUCUUACCAAGGAUAUUUAAGAUUAGUGUAGACAUGAGGAUCACCCAUGUGGCCUUAGUCACGGGAGAAGGUGGUUUGAUAC | 312 | 70.9 |  | 
GUAUCUUAUGAGAAGGCGAUCAUGAAACAUGAUCGAGGAUAUCAUGAAAACAUGAGGAUCACCCAUGUAUGGGUAUUAUGGUAC | 63.5 | 43.7 |  | 
GUAUGAGCGAUAGGAUAUACUGAGAUUGAAUGGGUAGAAGGAUCUCUUGUGAGGAAGACAUGAGGAUCACCCAUGUCACGGGCC | 100 | 175 |  | 
